# From PubChem BioAssay AID624324 (Broad Institute, 2012)
# The source made the active and inactive calls.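 The calls were made as follows: active = fitted AC50 at or under twice the sample's top valid tested dose, with viability loss; inconclusive = flat curve with 30 to 70% viability loss, or poor fit; inactive = the rest, including shifts toward viability gain.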
# Test system: not listed separately
# Test: cytotoxicity in MITF-independent A375 cells – cell-based, CellTiter-Glo luminescence, dry powder, set 3, counter-screen for MITF inhibitor project, dose response (AID 624324)
# Conditions: A375 melanoma viability, CellTiter-Glo ATP luminescence, 24 h; at 35 µM (top of the series)
# Method in brief: (§1)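 assay system = A375 melanoma cells, MITF-independent | quantity = 3000 A375 cells seeded per well | incubation = 24 h exposure at 37 °C, 5 min detection at RT | measured by = ATP luminescence, CellTiter-Glo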
row,SMILES,"activity change, negative = viability loss"
1,C=CCNC1=C(NCCCN2CCOCC2)C(=O)c2ccccc2C1=O,1.84% (inactive)
2,O=C(NC1=C(N2CCN(c3ccccc3)CC2)C(=O)c2ccccc2C1=O)c1ccccc1,-7.51% (inactive)
3,NC1=C(c2ccccc2)C(=O)c2ccccc2C1=O,-6.89% (inactive)
4,O=C1C(NS(=O)(=O)c2ccc(Br)cc2)=C(N2CCN(c3ccccc3)CC2)C(=O)c2ccccc21,0.602% (inactive)
5,C=CCNC1=C(NCC=C)C(=O)c2ccccc2C1=O,1.61% (inactive)
6,COc1ccc(C2=C(NC(=O)c3ccc(OC)cc3-c3cccc(OC)c3)C(=O)c3ccccc3C2=O)cc1,4.86% (inactive)
7,NC1=C(c2ccc(OC(F)(F)F)cc2)C(=O)c2ccccc2C1=O,-5.51% (inactive)
8,CN1CCN(C2=C(NS(=O)(=O)c3ccc(Br)cc3)C(=O)c3ccccc3C2=O)CC1,1% (inactive)
9,CN1CCN(C2=C(NS(=O)(=O)c3cccs3)C(=O)c3ccccc3C2=O)CC1,12.4% (inactive)

# Test system: A375 melanoma viability, CellTiter-Glo ATP luminescence, 24 h
# Test: as above
# Conditions: not given
# Method in brief: as §1
row,SMILES,AC50
1,CCN1CCN(C2=C(NS(=O)(=O)c3ccc(Br)cc3)C(=O)c3ccccc3C2=O)CC1,> 70 µM (inactive)
2,COc1ccc(C(=O)NC2=C(c3ccc(OC(F)(F)F)cc3)C(=O)c3ccccc3C2=O)cc1,32.2 µM
3,NC1=C(NC(=O)c2ccccc2)C(=O)c2ccccc2C1=O,> 70 µM (inactive)
4,COc1ccc(C2=C(NC(=O)c3ccccc3OC)C(=O)c3ccccc3C2=O)cc1,25.5 µM
5,CCN(CC)CCCNC1=C(N(C)C(C)=O)C(=O)c2ccccc2C1=O,6.19 µM
6,C=CCNC1=C(Nc2ccccc2)C(=O)c2ccccc2C1=O,> 70 µM (inactive)
7,O=C(NC1=C(c2ccccc2)C(=O)c2ccccc2C1=O)c1ccco1,13.8 µM
8,O=C1C(NS(=O)(=O)c2cccs2)=C(N2CCCCC2)C(=O)c2ccccc21,> 70 µM (inactive)
9,CCN1CCN(C2=C(NS(=O)(=O)c3cccs3)C(=O)c3ccccc3C2=O)CC1,> 70 µM (inactive)
10,COc1ccc(C2=C(N)C(=O)c3ccccc3C2=O)cc1,> 70 µM (inactive)
11,Cc1ccc(C(=O)NC2=C(c3ccc(OC(F)(F)F)cc3)C(=O)c3ccccc3C2=O)o1,30.4 µM
12,CC1CCN(CC(CS(=O)(=O)c2ccc([N+](=O)[O-])cc2)N2CCC(C)CC2)CC1 (configuration not stated),> 70 µM (inactive)
13,O=C1C(NS(=O)(=O)c2ccccc2)=C(N2CCOCC2)C(=O)c2ccccc21,13.8 µM
14,O=C(CNc1cccc2ccccc12)N/N=C/c1ccc([N+](=O)[O-])o1,> 70 µM (inactive)
15,CC(=O)N(C)C1=C(N2CCN(C)CC2)C(=O)c2ccccc2C1=O,15.6 µM
16,COc1ccc(C2=C(NC(=O)c3cccc(Cl)c3)C(=O)c3ccccc3C2=O)cc1,16.8 µM
17,CN1CCN(C2=C(NC(=O)c3ccc(Br)cc3)C(=O)c3ccccc3C2=O)CC1,15.2 µM
18,C=CCNC1=C(N(C)C(C)=O)C(=O)c2ccccc2C1=O,9.29 µM
19,O=C(NC1=C(N2CCCCC2)C(=O)c2ccccc2C1=O)c1ccccc1,> 70 µM (inactive)
20,O=C1C(NS(=O)(=O)c2ccc(Br)cc2)=C(c2ccc(OC(F)(F)F)cc2)C(=O)c2ccccc21,> 70 µM (inactive)
21,COC1=C(NS(=O)(=O)c2ccccc2)C(=O)c2ccccc2C1=O,> 70 µM (inactive)

row,SMILES,AC50
1,CC(=O)NC1=C(c2cccc(Cl)c2)C(=O)c2ccccc2C1=O,9.51 µM
2,O=C1C(Nc2ccccc2)=C(N2CCSCC2)C(=O)c2ccccc21,> 70 µM (inactive)
3,NC1=CC(=O)c2ccccc2C1=O,> 70 µM (inactive)
4,CN1CCN(C2=C(NC(=O)c3ccccc3)C(=O)c3ccccc3C2=O)CC1,13.6 µM
5,CCN1CCN(C2=C(NC(=O)c3ccccc3)C(=O)c3ccccc3C2=O)CC1,25 µM
6,CN1CCN(C2=C(NS(=O)(=O)c3ccc(Br)s3)C(=O)c3ccccc3C2=O)CC1,> 70 µM (inactive)
7,CCN1CCN(C2=C(NS(=O)(=O)c3ccc(Br)s3)C(=O)c3ccccc3C2=O)CC1,> 70 µM (inactive)
8,COc1ccc(C(=O)NC2=C(c3ccc(OC)cc3)C(=O)c3ccccc3C2=O)cc1,14.9 µM
9,O=C(NC1=C(N2CCOCC2)C(=O)c2ccccc2C1=O)c1ccccc1,26.9 µM
10,O=C1C(NCCCN2CCOCC2)=C(Nc2ccccc2)C(=O)c2ccccc21,> 70 µM (inactive)
11,CC(=O)NC1=C(c2ccc(Cl)cc2)C(=O)c2ccccc2C1=O,10.4 µM
12,COc1ccc(C2=C(NC(=O)c3cccc(OC)c3)C(=O)c3ccccc3C2=O)cc1,27.2 µM
13,O=C1C=C(Nc2ccccc2)C(=O)c2ccccc21,13.9 µM
14,CC(=O)N(C)C1=C(N2CCCCC2)C(=O)c2ccccc2C1=O,29.1 µM
15,CC(=O)NC1=C(c2ccccc2)C(=O)c2ccccc2C1=O,12.1 µM
16,C=CCNC1=C(N2CCN(CC)CC2)C(=O)c2ccccc2C1=O,15.7 µM
17,O=C1C(NS(=O)(=O)c2ccccc2)=C(N2CCCCC2)C(=O)c2ccccc21,> 70 µM (inactive)
18,C=CCNC1=C(N2CCSCC2)C(=O)c2ccccc2C1=O,11.3 µM
19,O=C(NC1=C(N2CCSCC2)C(=O)c2ccccc2C1=O)c1ccc(Br)cc1,> 70 µM (inactive)
20,C=CCNC1=C(N2CCOCC2)C(=O)c2ccccc2C1=O,22.8 µM
21,O=C(NC1=C(c2ccccc2)C(=O)c2ccccc2C1=O)c1ccc(Br)cc1,26.4 µM

row,SMILES,AC50
1,COc1cccc(C2=C(NC(=O)c3ccccc3)C(=O)c3ccccc3C2=O)c1,16.2 µM
2,C=CCNC1=C(N2CCCCC2)C(=O)c2ccccc2C1=O,19.6 µM
3,C=CCNC1=C(NS(=O)(=O)c2cccs2)C(=O)c2ccccc2C1=O,> 70 µM (inactive)
4,O=C(NC1=C(c2ccccc2)C(=O)c2ccccc2C1=O)c1ccccc1,27.9 µM
5,C=CCNC1=C(NCCN(CC)CC)C(=O)c2ccccc2C1=O,35.2 µM
6,O=C1C(NS(=O)(=O)c2cccs2)=C(N2CCOCC2)C(=O)c2ccccc21,> 70 µM (inactive)
7,C[C@@H](NC1=C(Nc2ccccc2)C(=O)c2ccccc2C1=O)c1ccccc1,> 70 µM (inactive)
8,O=C1C(NS(=O)(=O)c2ccc(Br)cc2)=C(N2CCSCC2)C(=O)c2ccccc21,> 70 µM (inactive)
9,O=C1C(Nc2ccccc2)=C(N2CCOCC2)C(=O)c2ccccc21,> 70 µM (inactive)
10,O=C1C(NS(=O)(=O)c2ccc(Br)s2)=C(N2CCSCC2)C(=O)c2ccccc21,> 70 µM (inactive)
11,O=C1C(NS(=O)(=O)c2ccc(Br)s2)=C(N2CCOCC2)C(=O)c2ccccc21,> 70 µM (inactive)
12,COc1ccc(C2=C(NC(C)=O)C(=O)c3ccccc3C2=O)cc1,13.3 µM
13,O=C1C(NS(=O)(=O)c2ccc(Br)cc2)=C(N2CCCCC2)C(=O)c2ccccc21,> 70 µM (inactive)
14,COc1cccc(-c2cc(C(=O)NC3=C(Cl)C(=O)c4ccccc4C3=O)ccc2OC)c1,> 70 µM (inactive)
15,O=C(NC1=C(c2ccc(OC(F)(F)F)cc2)C(=O)c2ccccc2C1=O)c1ccco1,28 µM
16,COc1ccc(C2=C(NC(=O)c3ccccc3Cl)C(=O)c3ccccc3C2=O)cc1,12.2 µM
17,C=CCNC1=C(NS(=O)(=O)c2ccc(Br)cc2)C(=O)c2ccccc2C1=O,> 70 µM (inactive)
18,O=C1C(Nc2ccccc2)=C(NS(=O)(=O)c2ccccc2[N+](=O)[O-])C(=O)c2ccccc21,> 70 µM (inactive)
19,C=CCNC1=C(Cl)C(=O)c2ccccc2C1=O,> 70 µM (inactive)
20,O=C(NC1=C(c2ccc(OC(F)(F)F)cc2)C(=O)c2ccccc2C1=O)c1ccccc1,23.6 µM
21,O=C1C(NS(=O)(=O)c2ccc(Br)s2)=C(N2CCCCC2)C(=O)c2ccccc21,> 70 µM (inactive)

row,SMILES,AC50
1,CC(=O)N(C)C1=C(N2CCOCC2)C(=O)c2ccccc2C1=O,32.9 µM
2,O=C(NC1=C(c2ccc(OC(F)(F)F)cc2)C(=O)c2ccccc2C1=O)c1ccccc1F,36.6 µM
3,C=CCNC1=C(NCCCN(CC)CC)C(=O)c2ccccc2C1=O,22 µM
4,O=C(NC1=C(N2CCCCC2)C(=O)c2ccccc2C1=O)c1ccc(Br)cc1,> 70 µM (inactive)
5,Cc1ccc(C(=O)NC2=C(c3ccccc3)C(=O)c3ccccc3C2=O)o1,16 µM
6,CN1CCN(C2=C(Nc3ccccc3)C(=O)c3ccccc3C2=O)CC1,27.2 µM
7,CC(=O)NC1=C(c2ccc3c(c2)oc2ccccc23)C(=O)c2ccccc2C1=O,24.7 µM
8,C=CCNC1=C(N2CCN(C)CC2)C(=O)c2ccccc2C1=O,20.9 µM
9,O=C1C(Nc2ccccc2)=C(N2CCN(c3ccccc3)CC2)C(=O)c2ccccc21,> 70 µM (inactive)
10,CCN(CC)CCCCNC1=C(Nc2ccccc2)C(=O)c2ccccc2C1=O,> 70 µM (inactive)
11,CCN1CCN(C2=C(NC(=O)c3ccc(Br)cc3)C(=O)c3ccccc3C2=O)CC1,18.4 µM
12,CCN(CC)CCNC1=C(Nc2ccccc2)C(=O)c2ccccc2C1=O,> 70 µM (inactive)
13,CCN1CCN(C2=C(N(C)C(C)=O)C(=O)c3ccccc3C2=O)CC1,15.2 µM
14,O=C1C(NS(=O)(=O)c2ccc(Br)cc2)=C(N2CCOCC2)C(=O)c2ccccc21,> 70 µM (inactive)
15,C=CCNC1=C(NC(=O)c2ccccc2)C(=O)c2ccccc2C1=O,> 70 µM (inactive)
16,Cc1nc2ccccc2n1/N=C/c1ccc([N+](=O)[O-])s1,> 70 µM (inactive)
17,O=C1C(NS(=O)(=O)c2ccc(Br)cc2)=C(c2ccccc2)C(=O)c2ccccc21,> 70 µM (inactive)
18,O=C(NC1=C(Cl)C(=O)c2ccccc2C1=O)c1ccccc1,29.9 µM
19,COc1ccc(C2=C(NC(=O)c3ccc(Cl)cc3)C(=O)c3ccccc3C2=O)cc1,27.7 µM
20,COc1ccc(C(=O)NC2=C(c3ccccc3)C(=O)c3ccccc3C2=O)cc1,24.8 µM
